ChEMBL document CHEMBL1799919, “Design, synthesis, biological evaluation, and structure-activity relationships of substituted phenyl 4-(2-oxoimidazolidin-1-yl)benzenesulfonates as new tubulin inhibitors mimicking combretastatin A-4” (J Med Chem, 2011)
Active and inactive are the calls of the source. The calls are words filed in the database; no cut-off is given here.

Assays:
M21 [1] = assay: Cell cycle arrest in human M21 cells assessed as accumulation at S phase at 5 times IC50 after 24 hrs using propidium iodide staining by flow cytometric analysis (reference value: 30%); format: functional
CEM-VLB = assay: Resistant ratio of IC50 for multidrug-resistant human CEM-VLB cells to IC50 for human CEM cells; format: functional
Summary of the method: (§1)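 Ratio of the IC50 in the resistant line (CEM-VLB, CHO-TAX 5-6 or CHO-VV 3-2) to the IC50 in its parental line (CEM or CHO).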

M21 [2] = assay: Antiproliferative activity against human M21 cells after 48 hrs by sulforhodamine B assay; format: functional, cell-based; conditions: M21, 48 h
CCRF-CEM = assay: Antiproliferative activity against human CEM cells after 48 hrs by sulforhodamine B assay; format: functional, cell-based
M21 [3] = assay: Cell cycle arrest in human M21 cells assessed as accumulation at G0/G1 phase at 5 times IC50 after 24 hrs using propidium iodide staining by flow cytometric analysis (reference value: 61%); format: functional
CHO-TAX 5-6 [4] = assay: Resistant ratio of IC50 for paclitaxel-resistant CHO-TAX 5-6 cells to IC50 for CHO cells; format: functional, Cricetulus griseus; summary of the method: as §1
CHO-VV 3-2 = assay: Antiproliferative activity against colchicine- and vinblastine-resistant CHO-VV 3-2 cells after 48 hrs by sulforhodamine B assay; conditions: Cricetulus griseus, CHO-VV 3-2, 48 h
MCF7 = assay: Antiproliferative activity against human MCF7 cells after 48 hrs by sulforhodamine B assay; format: functional, cell-based; conditions: MCF7, 48 h
M21 [5] = assay: Cell cycle arrest in human M21 cells assessed as accumulation at G2/M phase at 5 times IC50 after 24 hrs using propidium iodide staining by flow cytometric analysis (reference value: 9%); format: functional
[6] = Antiproliferative activity against multidrug-resistant human CEM/VLB cells after 48 hrs by sulforhodamine B assay; format: functional
L1210 = assay: Antiproliferative activity against mouse L1210 cells after 48 hrs by sulforhodamine B assay; format: functional, cell-based; conditions: L1210, 48 h
K562 = assay: Antiproliferative activity against human K562 cells after 48 hrs by sulforhodamine B assay; format: functional, cell-based; conditions: K562, 48 h
MDA-MB-231 [7] = assay: Displacement of N,N'-ethylenebis(iodoacetamide) from colchicine-binding site of beta-tubulin in human MDA-MB-231 cells at 1000 times IC50 preincubated for after 2 hrs before N,N'-ethylenebis(iodoacetamide) addition measured after 1.5 hrs by chemiluminescence assay; format: cell-based
Summary of the method: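 EBI (100 μM final) added for 1.5 h at 37 °C; controls received 0.5% DMSO. Lysates (20 μg protein) run on 10% SDS-PAGE and blotted with anti-β-tubulin (TUB 2.1). β-tubulin–EBI adduct band detected by ECL.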

SK-OV-3 = assay: Antiproliferative activity against human SKOV3 cells after 48 hrs by sulforhodamine B assay; format: functional, cell-based; conditions: SK-OV-3, 48 h
CHO = assay: Antiproliferative activity against CHO cells after 48 hrs by sulforhodamine B assay; format: functional, cell-based; conditions: Cricetulus griseus
HT-1080 [8] = assay: Antiproliferative activity against human HT1080 cells after 48 hrs by sulforhodamine B assay; format: functional, cell-based; conditions: HT-1080, 48 h
[9] = Toxicity against fertilized chicken embryo assessed as mortality at 3 ug per egg, iv by CAM assay; format: organism-based, Gallus gallus; conditions: in vivo, read-out: Activity
Summary of the method: (§2)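 Fertilized chicken eggs incubated 10 days with automatic turning, then static. HT-1080 cells (3.5 × 10^5 cells/egg) grafted onto exposed CAM. On day 11, drug in DMSO diluted into cremophor/ethanol/PBS (6.25/6.25/87.5 v/v) excipient, DMSO below 0.5%, 100 μL injected iv into 10-12 eggs. Eggs incubated to day 17, dead embryos counted. Untreated eggs used for normalization. Two independent experiments, at least 10 eggs each.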

DU-145 = assay: Antiproliferative activity against human DU145 cells after 48 hrs by sulforhodamine B assay; format: functional, cell-based; conditions: DU-145, 48 h
HT-29 = assay: Antiproliferative activity against human HT-29 cells after 48 hrs by sulforhodamine B assay; format: functional, cell-based; conditions: HT-29, 48 h
MDA-MB-231 [10] = assay: Antiproliferative activity against human MDA-MB-231 cells after 48 hrs by sulforhodamine B assay; format: functional, cell-based; conditions: MDA-MB-231, 48 h
[11] = Antiproliferative activity against mouse P388D1 cells after 48 hrs by sulforhodamine B assay; format: functional, cell-based; conditions: P388D1, 48 h
HT-1080 [12] = assay: Antivasculogenic activity against human HT1080 cells xenografted in chicken chorioallantoic membrane assessed as inhibition of tumor growth at 3 ug per egg, iv measured on day 14 by CAM assay; format: functional; design: scale not given: the % may be the effect or the level left
M21 [13] = assay: Disruption of cytoskeleton microtubule structure of human M21 cells at 5 times IC50 after 16 hrs by indirect immunofluorescence assay; format: functional, cell-based
Summary of the method: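 Fixed in 3.7% formaldehyde, permeabilized with saponin, and stained with anti-β-tubulin (TUB 2.1), Alexa-488 secondary and DAPI. Microtubule structure scored by fluorescence microscopy.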

CHO-TAX 5-6 [14] = assay: Antiproliferative activity against paclitaxel-resistant CHO-TAX 5-6 cells after 48 hrs by sulforhodamine B assay; format: functional, cell-based; conditions: Cricetulus griseus, CHO-TAX 5-6, 48 h
[15] = Antiproliferative activity against mouse B16F0 cells after 48 hrs by sulforhodamine B assay; format: functional, cell-based; conditions: B16F0, 48 h
HT-1080 [16] = assay: Antivasculogenic activity against human HT1080 cells xenografted in chicken chorioallantoic membrane assessed as inhibition of tumor growth at 1 ug per egg, iv measured on day 14 by CAM assay; format: functional; design: scale not given: the % may be the effect or the level left
[17] = Toxicity against fertilized chicken embryo assessed as mortality at 1 ug per egg, iv by CAM assay; format: organism-based, Gallus gallus; conditions: in vivo, read-out: Activity; summary of the method: as §2

Row | Compound | Activity (M21 [1]) [%] | Ratio IC50 (CEM-VLB) | IC50 (M21 [2]) [nM] | IC50 (CCRF-CEM) [nM] | Activity (M21 [3]) [%] | Ratio IC50 (CHO-TAX 5-6 [4]) | IC50 (CHO-VV 3-2) [nM] | IC50 (MCF7) [nM] | Activity (M21 [5]) [%] | IC50 [6] [nM] | IC50 (L1210) [nM] | IC50 (K562) [nM] | inhibition (MDA-MB-231 [7]) | IC50 (SK-OV-3) [nM] | IC50 (CHO) [nM] | IC50 (HT-1080 [8]) [nM] | mortality [9] [%] | IC50 (HT-29) [nM] | Activity (HT-1080 [12]) | Activity (M21 [13]) | also measured
1 | COc1cc(OC)cc(OS(=O)(=O)c2ccc(N3CCNC3=O)cc2)c1 | 24 | 1.3 | 4.3 | 7.1 | 1 | 0.71 | 15 | 10 | 75 | 9.2 | 6.4 | 7.5 | Active | 6.8 | 7.3 | 8.2 | 10 | 8 | 56% | Active | IC50 (DU-145): 25 nM; IC50 (MDA-MB-231 [10]): 14 nM; IC50 [11]: 7.8 nM; IC50 (CHO-TAX 5-6 [14]): 5.2 nM; IC50 [15]: 25 nM
2 | O=C1NCCN1c1ccc(S(=O)(=O)Oc2cccc(I)c2)cc1 | 21 | 1.1 | 10 | 17 | 2 | 0.52 | 20 | 18 | 77 | 18 | 19 | 14 | Active | 23 | 17 | 19 | 43 | 11 | Active | Active | IC50 (DU-145): 57 nM; IC50 (MDA-MB-231 [10]): 48 nM; IC50 [11]: 18 nM; IC50 (CHO-TAX 5-6 [14]): 8.9 nM; IC50 [15]: 30 nM
3 | COc1ccc(/C=C\c2cc(OC)c(OC)c(OC)c2)cc1O [COMBRETASTATIN A4] | 0 |  | 4.3 |  | 2 |  |  | 5.6 | 98 |  |  |  | Active |  |  |  | 41 | 61 | 45% | Active | Activity (HT-1080 [16]): 48%; mortality [17]: 18%
